Measured values as given in ChEMBL document CHEMBL5030534, “Discovery of Novel Anti-Breast-Cancer Inhibitors by Synergistically Antagonizing Microtubule Polymerization and Aryl Hydrocarbon Receptor Expression” (J Med Chem, 2021).
Activity calls are given as the source filed them. The calls are words filed in the database; no cut-off is given here.

Experiments:
MCF7 [1] = assay: Antiproliferative activity against human MCF7 cells assessed as reduction in cell viability incubated for 48 hrs by MTT assay; format: functional, cell-based; settings: MCF7, 48 h
How it was run: (§1)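 Cells seeded at 5 × 10³ per well, incubated overnight, then exposed to a range of compound concentrations for 48 h. MTT added for 4 h, medium replaced with DMSO, absorbance read at 570 nm. MCF-7, L-O2 grown in DMEM; MCF-10A, MCF-7/ADR in RPMI 1640. Three independent runs.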

L02 = assay: Antiproliferative activity against human L-O2 cells assessed as reduction in cell viability incubated for 48 hrs by MTT assay; format: cell-based; settings: L02, 48 h; how it was run: as §1
[2] = Antiproliferative activity against human MCF7/ADR cells assessed as reduction in cell viability incubated for 48 hrs by MTT assay; format: functional, cell-based; settings: MCF7, 48 h
How it was run: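 Cells seeded at 5 × 10³ per well, incubated overnight, then exposed to a range of compound concentrations for 48 h. MTT added for 4 h, medium replaced with DMSO, absorbance read at 570 nm. Three independent runs.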

MCF-10A = assay: Antiproliferative activity against human MCF-10A cells assessed as reduction in cell viability incubated for 48 hrs by MTT assay; format: cell-based; how it was run: as §1
Tubulin (Homo sapiens) = Tubulin (Homo sapiens) (UniProt P68371+Q9H4B7+P0DPH7+P68366+Q13509+Q71U36+P04350+Q3ZCM7+P07437+P68363+Q9BQE3+Q6PEY2+Q13885+Q9BVA1+Q9BUF5); assay: Induction of microtubule depolymerization in human MCF7 cells at 10 uM measured every 5 mins for 60 mins by spectrophotometric method; format: cell-based
How it was run: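 Purified tubulin at 2 mg/mL in PEM buffer preincubated on ice with compound or DMSO. PEG added to a final 3 mg/mL, then polymerization followed at 37 °C by absorbance at 350 nm every 5 min for 60 min.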

MCF7 [3] = assay: Antitumor activity against human MCF7 cells xenografted in BALB/c nude mouse assessed as decrease in tumor weight at 10 mg/kg, iv administered every 2 days for 21 days and measured every 2 days; format: functional; design: scale not given: the % may be the effect or the level left; settings: time 21 day
How it was run: (§2)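 MCF-7 cells (6 × 10⁶) injected subcutaneously into right flank of BALB/c nude mice; after 7 days animals randomized, eight per group. Dosing iv every 2 days for 21 days, vehicle 10% DMSO/5% Tween 80/85% saline. Tumor size and body weight recorded every 2 days; tumors excised and weighed at sacrifice.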

MCF7 [4] = assay: Antitumor activity against human MCF7 cells xenografted in BALB/c nude mouse assessed as decrease in tumor weight at 20 mg/kg, iv administered every 2 days for 21 days and measured every 2 days; format: functional; design: scale not given: the % may be the effect or the level left; settings: time 21 day; how it was run: as §2

CCN(CC)c1ccc(N(C)c2cc(C)nc3ccccc23)cc1
IC50 (MCF7 [1]): 25 nM | IC50 (L02): 31 nM | IC50 [2]: 267 nM | IC50 (MCF-10A): 12 nM

Cc1nc(N(C)c2cnc3c(ccn3C)c2)c2ccccc2n1
IC50 (MCF7 [1]): 2.1 nM | IC50 (L02): 7.3 nM | IC50 [2]: 2.1 nM | IC50 (MCF-10A): 16 nM

CC(=O)O[C@H]1C(=O)[C@@]2(C)[C@H]([C@H](OC(=O)c3ccccc3)[C@]3(O)C[C@H](OC(=O)[C@H](O)[C@@H](NC(=O)c4ccccc4)c4ccccc4)C(C)=C1C3(C)C)[C@]1(OC(C)=O)CO[C@@H]1C[C@@H]2O [PACLITAXEL]
Activity (Tubulin (Homo sapiens)): inactive | Activity (MCF7 [3]): 84.2%

Cc1cc(N(C)c2ccc3c(c2)OCO3)c2ccccc2n1
IC50 (MCF7 [1]): 54 nM | IC50 (L02): 2500 nM | IC50 [2]: 46 nM | IC50 (MCF-10A): 127 nM

Cc1ccc(N(C)c2cc(C)nc3ccccc23)cc1
IC50 (MCF7 [1]): 103 nM | IC50 (L02): 1530 nM | IC50 [2]: 54 nM | IC50 (MCF-10A): 184 nM

COc1ccc(N(C)c2cc(C)nc3ccccc23)cc1OC
IC50 (MCF7 [1]): 97 nM | IC50 (L02): 2170 nM | IC50 [2]: 29 nM | IC50 (MCF-10A): 473 nM

Cc1cc(N(C)c2ccc(C(F)(F)F)cc2)c2ccccc2n1
IC50 (MCF7 [1]): > 1000 nM | IC50 (L02): 3840 nM | IC50 [2]: 859 nM | IC50 (MCF-10A): > 1000 nM

Cc1cc(N(C)c2ccc3c(c2)cc(C)n3C)c2ccccc2n1
IC50 (MCF7 [1]): 2.4 nM | IC50 (L02): 7.3 nM | IC50 [2]: 2.2 nM | IC50 (MCF-10A): 10 nM

Cc1cc(N(C)c2ccc(N(C)C)cc2)c2ccccc2n1
IC50 (MCF7 [1]): 943 nM | IC50 (L02): 227 nM | IC50 [2]: 33 nM | IC50 (MCF-10A): 49 nM

COc1ccc(/C=C\c2cc(OC)c(OC)c(OC)c2)cc1O [COMBRETASTATIN A4]
IC50 (MCF7 [1]): 4.8 nM | IC50 (L02): 10.3 nM | Activity (MCF7 [4]): 37.5% | IC50 (MCF-10A): 99 nM | Activity (Tubulin (Homo sapiens)): Active

Cc1cc(N(C)c2cnc3c(ccn3C)c2)c2ccccc2n1
IC50 (MCF7 [1]): 4.5 nM | IC50 (L02): 10 nM | IC50 [2]: 6.1 nM | IC50 (MCF-10A): 24 nM

COc1cc(N(C)c2cc(C)nc3ccccc23)cc(OC)c1OC
IC50 (MCF7 [1]): > 1000 nM | IC50 (L02): 4120 nM | IC50 [2]: 912 nM | IC50 (MCF-10A): > 1000 nM

Cc1cc(N(C)c2ccc(-c3ccccc3)cc2)c2ccccc2n1
IC50 (MCF7 [1]): > 1000 nM | IC50 (L02): 3450 nM | IC50 [2]: 817 nM | IC50 (MCF-10A): > 1000 nM
